Assay outcomes deposited in PubChem by several laboratories.
Compounds with a hit are over-represented: about 1.5% of the library has one in this group of screens.
PKA-R1A activ: activators of PKA-R1A holoenzyme, primary screen, biochemical, fluorescence polarization, Cy5-IP20, bovine R1A, mouse PKAc; cAMP-dependent protein kinase type I-alpha regulatory subunit (Bos taurus) + …; PKA-R1A dissociation; scaled: DMSO 0%, 113 µM cGMP 100%; activation, % at 11.4 µM; 340,000 compounds, 0.083% hits;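 active = percent activation above the mean of all tested compounds plus 3 SD, cut at about 19% in these data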;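 note: higher means more PKAc released from R1A so a rise in polarization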
PKA-R2B activ: activators of PKA-R2B holoenzyme, primary screen, biochemical, fluorescence polarization, Cy5-IP20, human; cAMP-dependent protein kinase catalytic subunit beta (Homo sapiens) + cAMP-dependent …; PKA-R2B holoenzyme dissociation; R2B truncated from residue 108, S112A mutant; 0% DMSO only, 100% 113 µM cGMP; activation, % at 11.4 µM; 340,000 compounds, 0.079% hits; AID 504700, 2011;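 active = activation above a cutoff set at the mean over all compounds plus 3 SD, cut at about 18% in these data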;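 note: higher means more holoenzyme dissociation and a rise in polarization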
SIRT5 inh: SIRT5 desuccinylase inhibitors, primary screen, biochemical, fluorescence imaging, single point, set 5; NAD-dependent protein deacylase sirtuin-5, mitochondrial (Homo sapiens), Q9NXA8; Purified SirT5, succinyl-peptide AMC, trypsin-coupled fluorescence; inhibition, % at 15 µM; 330,000 compounds, 1.1% hits; AID 652115, 2013; in the data active = inhibition above about 15%
Target sequence (Q9NXA8 whole entry, looked up): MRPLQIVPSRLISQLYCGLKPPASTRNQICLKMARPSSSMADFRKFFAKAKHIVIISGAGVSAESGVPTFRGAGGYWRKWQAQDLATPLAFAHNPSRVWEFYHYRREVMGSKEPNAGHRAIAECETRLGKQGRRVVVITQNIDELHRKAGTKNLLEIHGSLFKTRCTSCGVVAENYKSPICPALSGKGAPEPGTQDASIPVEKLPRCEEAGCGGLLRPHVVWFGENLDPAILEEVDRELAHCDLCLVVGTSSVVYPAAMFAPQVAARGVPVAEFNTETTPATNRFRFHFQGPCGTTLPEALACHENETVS
CRFBP-R2 block: antagonists of CRF-BP/CRF-R2 complex, primary screen, cell-based, HEK293, calcium dye fluorescence, uHTS; inhibition, % at 11.8 µM; 350,000 compounds, 0.59% hits; AID 588475, 2011; CRF-induced calcium fluorescence;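 active = inhibition of the ligand-induced calcium signal above about 50% at the single tested concentration, limit read from the data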
S100A4 inh HTS: inhibitors of S100A4-myosin IIA peptide binding, primary screen, biochemical, fluorescence polarization, TAMRA-MyoIIA peptide. inhibition, % at 10.7 µM. 360,000 compounds, 0.14% hits. Protein S100-A4 (Homo sapiens), P26447;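 active = mean inhibition of at least 70% across replicates, with every replicate also reaching that level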
Target sequence (P26447 whole entry, looked up): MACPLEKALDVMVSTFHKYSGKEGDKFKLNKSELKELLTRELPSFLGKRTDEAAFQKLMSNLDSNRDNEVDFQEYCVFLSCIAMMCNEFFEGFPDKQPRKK
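Material: S100A4 monomer protein | Medium: HEPES pH 7.2 with CaCl2, KCl, NaCl, DTT, Triton | Reagent: Labelled myosin peptide probe, 5 nM | Doses: One dose per compound | Times: 5 min incubation before reading | Benchmarks: Neutral control DMSO, positive control TFP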
R2B FP artifact: fluorescence polarization artefacts, biochemical, artefact control for PKA-R2B activator project. activation, % at 11.4 µM. 270 compounds, 6% hits. FP artifact counterscreen. shares compounds with PKA-R2B activ; in the data active = activation above about 20%;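 note: Cy5 labelled IP20 peptide probe with compound but no PKA protein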
PKA-R2B act conf: activators of PKA-R2B holoenzyme, confirmation, biochemical, fluorescence polarization, human. shares compounds with PKA-R2B activ. 270 compounds, 9% hits. activation, % at 11.4 µM. PKA-R2B complex, activation; in the data active = activation above about 19%
R1A FP artifact: FP signal interference without PKA proteins, confirmation, artefact control for PKA-R1A activator project, biochemical, fluorescence polarization, triplicate; 280 compounds, 7% hits; activation, % at 11.4 µM; Cy5-IP20 peptide alone, fluorescence polarization artifact counterscreen; AID 504799, 2011; shares compounds with PKA-R1A activ;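 active = mean activation over triplicate runs exceeds the adjusted cutoff derived for the parent primary screen, cut at about 19% in these data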;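 note: no PKA protein present so any polarization rise reflects compound interference; higher means stronger polarization artifact and likely false positive in parent screen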
PKA-R1A confirm: activators of PKA-R1A holoenzyme, confirmation, biochemical, fluorescence polarization, Cy5-IP20, triplicate; shares compounds with PKA-R1A activ; PKA-R1A holoenzyme dissociation; activation, % at 11.4 µM; 280 compounds, 9% hits; AID 504800, 2011;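 active = mean activation over replicate wells exceeds the adjusted hit threshold taken from the earlier primary screen, cut at about 20% in these data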
Each line names hits and unclear results; the compound was inactive in the other large screens (follow-up assays come after a bar, where shown).

Cc1cccc(-n2c(/C=C/c3ccc([N+](=O)[O-])o3)nc3ccccc3c2=O)c1	SIRT5 inh 18.2
COC(=O)[C@H]1[C@H](CO)[C@H]2Cn3c(ccc(C4=CCCCC4)c3=O)[C@@H]1N2C(=O)CC1CC1	none (no result: PKA-R1A activ, PKA-R2B activ, CRFBP-R2 block)
Cc1cccc(OCC(=O)N2CCN(Cc3ccc4c(c3)OCO4)CC2)c1	none
CC1([N+](=O)[O-])COP(=O)(Nc2ccccc2F)OC1 (centres undefined)	none (no result: SIRT5 inh)
CCC(CO)(C(=O)OC1C[N+]2(C)CCC1CC2)c1ccccc1 (centres undefined)	PKA-R2B activ 19.6 | R2B FP artifact inactive | PKA-R2B act conf inactive
CN(C(=O)c1ccc(Cl)nc1)C1(c2ccccc2Cl)CCCCC1=O (centres undefined)	PKA-R2B activ 21.4 | R2B FP artifact inactive | PKA-R2B act conf inactive
C=C1[C@H]2CC[C@H]3[C@]4(C)C[C@H](O[C@@H]5OC(CO)[C@@H](OSOOO)[C@H](OS(=O)(=O)O)[C@H]5OC(=O)CC(C)C)C[C@@H](C(=O)O)[C@H]4CC[C@]3(C2)[C@H]1O (some centres undefined)	PKA-R1A activ 18.6 | R1A FP artifact inactive | PKA-R1A confirm inactive
CN(C)C(=O)[C@H]1[C@H](CO)[C@H]2Cn3c(cccc3=O)[C@@H]1N2CC1CC1	none (no result: PKA-R1A activ, PKA-R2B activ, CRFBP-R2 block)
O=C(Cc1ccccn1)N1CCCCN2[C@@H](CO)[C@@H](c3ccc(-c4ccccc4)cc3)[C@@H]2C1	none (no result: PKA-R1A activ, PKA-R2B activ, CRFBP-R2 block)
COC(=O)[C@H]1[C@H](CO)[C@H]2Cn3c(ccc(C4=CCCCC4)c3=O)[C@@H]1N2CC1CCCC1	none (no result: PKA-R1A activ, PKA-R2B activ, CRFBP-R2 block)
CCOP(=O)(OCC)c1cc(CC)ccc1O	CRFBP-R2 block 93.1
N#Cc1cccc(-c2ccc([C@H]3[C@@H](CO)N4CCCCN(C(=O)Cc5ccccc5)C[C@@H]34)cc2)c1	none (no result: PKA-R1A activ, PKA-R2B activ, CRFBP-R2 block)
COc1ccc(NP2(=O)OCC(C)(N)CO2)cc1 (centres undefined)	PKA-R1A activ 19.5 (no result: SIRT5 inh) | R1A FP artifact inactive | PKA-R1A confirm inactive
O=C(COc1ccccc1Cl)N1CCCC(N2CCN(c3ccc(F)cc3)CC2)C1 (centres undefined)	PKA-R1A activ 19.0 | R1A FP artifact inactive | PKA-R1A confirm inactive
CC1=CP(=O)(Oc2ccc([N+](=O)[O-])cc2)CC1 (centres undefined)	PKA-R1A activ 19.1 | R1A FP artifact inactive | PKA-R1A confirm inactive
CC=Cc1ccc2n(c1=O)C[C@@H]1[C@@H](CO)[C@H](C(=O)OC)[C@H]2N1CC1CCCC1 (mixture of isomers)	none (no result: PKA-R1A activ, PKA-R2B activ, CRFBP-R2 block)
CN(C(=O)Cc1ccc(Cl)c(Cl)c1)C(CN1CCCC1)c1cccc(OCC(=O)O)c1 (centres undefined)	PKA-R1A activ 19.0 | R1A FP artifact inactive | PKA-R1A confirm inactive
